Columns and labels:
[1] = biological target: T1, Muscarinic acetylcholine receptor M2 (Homo sapiens, UniProt P08172); experiment: Affinity for Muscarinic acetylcholine receptor M2
T1 sequence (P08172 whole entry): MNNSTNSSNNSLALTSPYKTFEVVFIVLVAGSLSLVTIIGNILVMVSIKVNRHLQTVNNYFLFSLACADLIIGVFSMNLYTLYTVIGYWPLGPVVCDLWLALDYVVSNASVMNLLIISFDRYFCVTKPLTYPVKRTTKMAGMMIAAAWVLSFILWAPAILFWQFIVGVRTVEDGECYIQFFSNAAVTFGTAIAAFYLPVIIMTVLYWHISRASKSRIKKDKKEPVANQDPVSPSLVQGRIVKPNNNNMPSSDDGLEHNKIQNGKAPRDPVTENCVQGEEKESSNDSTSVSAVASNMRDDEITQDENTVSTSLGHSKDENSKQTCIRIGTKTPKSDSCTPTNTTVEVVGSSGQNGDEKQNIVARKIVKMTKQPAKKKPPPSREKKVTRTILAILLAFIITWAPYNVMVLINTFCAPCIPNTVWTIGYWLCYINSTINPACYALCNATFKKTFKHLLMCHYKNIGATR

[2] = biological target: T2, C-C chemokine receptor type 5 (Homo sapiens, UniProt P51681); experiment: Inhibition of [125I]-labeled RANTES binding to C-C chemokine receptor type 5
In short: (§1)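 Membranes from CHO cells expressing CCR5 incubated 1 h with 125I-RANTES, with or without compound. Counts averaged. IC50 taken as the amount inhibiting 50% of total 125I-RANTES binding. Ki derived from the binding data. Standard error 10%; assay-to-assay variability 2–3 fold.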

[3] = biological target: T2, C-C chemokine receptor type 5; experiment: Ability to inhibit [125I]-labeled RANTES binding to C-C chemokine receptor type 5; in short: as §1
[4] = Antiviral activity was measured as inhibition of the growth of primary HIV-1 isolate (US-1) in human peripheral blood mononuclear cells; assay type: functional
[5] = biological target: T2, C-C chemokine receptor type 5; experiment: Ability to inhibit [125I]-labeled RANTES binding to C-C chemokine receptor type 5 expressed in membrane preparation of CHO cells; assay type: cell membranes; in short: as §1

T2 sequence (P51681 whole entry): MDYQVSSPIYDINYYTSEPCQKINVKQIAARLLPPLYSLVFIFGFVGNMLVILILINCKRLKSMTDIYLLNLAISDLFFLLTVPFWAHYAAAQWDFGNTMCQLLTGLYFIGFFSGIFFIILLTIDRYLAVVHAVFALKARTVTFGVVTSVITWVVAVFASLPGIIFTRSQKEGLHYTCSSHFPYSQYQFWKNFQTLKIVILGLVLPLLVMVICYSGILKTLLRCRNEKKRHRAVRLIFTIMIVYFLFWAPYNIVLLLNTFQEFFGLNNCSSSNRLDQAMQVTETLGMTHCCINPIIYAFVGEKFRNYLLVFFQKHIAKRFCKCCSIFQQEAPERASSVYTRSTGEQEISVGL

| Structure (SMILES) | Ki [1] [nM] | Ki [2] [nM] | IC50 [3] [nM] | IC50 [4] [nM] | Ki [5] [nM] |
| --- | --- | --- | --- | --- | --- |
| Cc1cccc(C)c1C(=O)N1CCC(N2CCN([C@@H](C)c3ccc(S(=O)(=O)c4ccc5c(c4)OCO5)cc3)CC2)CC1 | 1 | 442 |  |  |  |
| Cc1cccc(C)c1C(=O)N1CCC(N2CCN([C@@H](C)c3ccc(S(=O)(=O)c4ccc5c(c4)OCO5)cc3)[C@H](C)C2)CC1 | 0.8 |  | 440 |  |  |
| Cc1cccc(C)c1C(=O)N1CCC(N2CCN(Cc3ccc(Cc4ccc5c(c4)OCO5)cc3)[C@@H](C)C2)CC1 | > 40 | 44 |  |  |  |
| Cc1ccccc1C(=O)N1CCC(N2CCN([C@@H](C)c3ccc(Cc4ccc5c(c4)OCO5)cc3)[C@@H](C)C2)CC1 | 35 |  | 90 |  |  |
| Cc1cccc(C)c1C(=O)N1CCC(N2CCN([C@@H](C)c3ccc(Cc4ccc5c(c4)OCO5)cc3)[C@@H](C)C2)CC1 | 760 | 18 |  | 8 |  |
| C[C@H]1CN(C2CCN(C(=O)c3c(N)cccc3Cl)CC2)CCN1[C@@H](C)c1ccc(S(=O)(=O)c2ccc3c(c2)OCO3)cc1 | 100 | 32 |  |  |  |
| Cc1cccc(C)c1C(=O)N1CCC(N2CCN(Cc3ccc(Cc4ccc5c(c4)OCO5)cc3)CC2)CC1 | 497 | 352 |  |  |  |
| Cc1cccc(C)c1C(=O)N1CCC(N2CCN([C@@H](C)c3ccc(Cc4cccc(Cl)c4)cc3)[C@@H](C)C2)CC1 | > 1400 | 45 |  |  |  |
| Cc1cccc(C)c1C(=O)N1CCC(N2CCN([C@@H](C)c3ccc(S(=O)(=O)c4ccc5c(c4)OCO5)cc3)[C@@H](C)C2)CC1 | 485 | 28 |  |  |  |
| C[C@H]1CN(C2CCN(C(=O)c3c(Cl)cccc3Cl)CC2)CCN1[C@@H](C)c1ccc(S(=O)(=O)c2ccc3c(c2)OCO3)cc1 | 270 | 49 |  |  |  |
| Cc1cccc(C)c1C(=O)N1CCC(N2CCN(Cc3ccc(S(=O)(=O)c4ccc5c(c4)OCO5)cc3)CC2)CC1 | 31 | > 1300 |  |  |  |
| Cc1cccc(C)c1C(=O)N1CCC(N2CCN(Cc3ccc(S(=O)(=O)c4ccc5c(c4)OCO5)cc3)[C@@H](C)C2)CC1 | > 40 | 74 |  |  |  |
| C[C@H]1CN(C2CCN(C(=O)c3c(F)cccc3F)CC2)CCN1[C@@H](C)c1ccc(S(=O)(=O)c2ccc3c(c2)OCO3)cc1 | 352 | 230 |  |  |  |
| Cc1cccc(N)c1C(=O)N1CCC(N2CCN([C@@H](C)c3ccc(S(=O)(=O)c4ccc5c(c4)OCO5)cc3)[C@@H](C)C2)CC1 | 100 |  |  |  | 31 |

Source: ChEMBL document CHEMBL1133909, “Piperazine-based CCR5 antagonists as HIV-1 inhibitors. I: 2(S)-methyl piperazine as a key pharmacophore element” (Bioorg Med Chem Lett, 2001)
